pIC50, pKd: −log10 of the molar value.
What was measured:
[1] = Inhibition of amyloid beta (1 to 42) aggregation in vitro cell-free polymerization assay
[2] = tested on: Escherichia coli BL21(DE3); test: Inhibition of amyloid beta (1 to 42) aggregation in Escherichia coli competent cells BL21 (DE3) at 200 uM after overnight incubation by Thioflavin-S steady-state fluorescence assay
Outline: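 Aβ42 (extra N-terminal Met) expressed from pET28a in E. coli BL21(DE3). Cells grown in M9 minimal medium with 50 μg/mL kanamycin and 25 μM Th-S (final), IPTG-induced or not, with compound at 200 μM final in DMSO, overnight at 37 °C, 1400 rpm. Th-S read at ex 440 nm, em 460–600 nm. Amyloid band = induced minus noninduced spectrum, normalized to OD600.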

[3] = target: T1, Amyloid-beta precursor protein (Homo sapiens, UniProt P05067); test: Inhibition of amyloid beta (1 to 42) (unknown origin) aggregation at 200 uM after 48 hrs by Thioflavin-T fluorescence assay relative to control
[4] = target: T1, Amyloid-beta precursor protein; test: Inhibition of amyloid beta (1 to 42) (unknown origin) aggregation by Thioflavin-T fluorescence assay
[5] = n-octanol-water partition coefficient, log P of the compound; type: physicochemical
[6] = target: T1, Amyloid-beta precursor protein; test: Inhibition of amyloid beta (1 to 42) (unknown origin) aggregation assessed as lag time at 200 uM in Escherichia coli BL21 (DE3) cells by Thioflavin-S staining time-course kinetics (reference value: 64.4 mins)
[7] = target: T1, Amyloid-beta precursor protein; test: Displacement of [3H]PIB from human amyloid beta (1 to 40) fibrils after 3 hrs by liquid scintillation counting
[8] = target: T1, Amyloid-beta precursor protein; test: Inhibition of amyloid beta (1 to 42) (unknown origin) aggregation assessed as end-time for aggregation at 200 uM after 48 hrs by Thioflavin-T fluorescence assay
[9] = target: T1, Amyloid-beta precursor protein; test: Inhibition of amyloid beta (1 to 42) (unknown origin) aggregation assessed as apparent elongation constant at 200 uM after 48 hrs by Thioflavin-T fluorescence assay
[10] = target: T1, Amyloid-beta precursor protein; test: Inhibition of recombinant amyloid beta (1 to 42) fibrils (unknown origin) by thioflavin-T fluorescence assay
[11] = target: T1, Amyloid-beta precursor protein; test: Inhibition of amyloid beta (1 to 42) (unknown origin) aggregation assessed as half life for aggregation at 200 uM by Thioflavin-S fluorescence assay
[12] = n-octanol/water, read-out: logP

T1 sequence (P05067 whole entry): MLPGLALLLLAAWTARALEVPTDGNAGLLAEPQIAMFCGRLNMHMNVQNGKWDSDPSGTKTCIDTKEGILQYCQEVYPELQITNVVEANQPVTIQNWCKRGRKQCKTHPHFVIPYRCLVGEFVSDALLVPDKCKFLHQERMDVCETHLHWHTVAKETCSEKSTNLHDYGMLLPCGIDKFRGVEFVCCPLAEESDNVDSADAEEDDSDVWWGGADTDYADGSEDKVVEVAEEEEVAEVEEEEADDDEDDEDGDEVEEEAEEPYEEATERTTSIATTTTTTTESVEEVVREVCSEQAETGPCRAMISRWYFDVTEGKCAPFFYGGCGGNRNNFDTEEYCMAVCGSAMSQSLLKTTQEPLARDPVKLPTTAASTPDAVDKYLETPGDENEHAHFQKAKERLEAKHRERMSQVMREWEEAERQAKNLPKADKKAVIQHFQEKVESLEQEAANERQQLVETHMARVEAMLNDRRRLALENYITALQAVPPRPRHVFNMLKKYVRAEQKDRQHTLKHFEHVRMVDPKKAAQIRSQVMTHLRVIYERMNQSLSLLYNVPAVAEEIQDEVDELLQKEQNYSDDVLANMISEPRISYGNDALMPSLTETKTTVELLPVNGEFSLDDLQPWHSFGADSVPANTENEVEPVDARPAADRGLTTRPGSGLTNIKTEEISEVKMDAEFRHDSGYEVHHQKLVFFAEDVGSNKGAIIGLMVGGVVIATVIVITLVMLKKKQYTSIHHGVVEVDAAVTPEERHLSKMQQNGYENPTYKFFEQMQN

Question: With O=c1c(O)c(-c2ccc(O)cc2)oc2cc(O)cc(O)c12 [KAEMPFEROL] as the molecule, how does the pIC50 [1] read?
Answer: 4.12

Question: With O=c1c(O)c(-c2ccccc2)oc2cc(O)cc(O)c12 [GALANGIN] as the molecule, how does the pIC50 [1] read?
Answer: < 3.30

Question: Which results are given for O=c1c(O)c(-c2ccc(O)c(O)c2)oc2cc(O)cc(O)c12 [QUERCETIN]?
Answer: inhibition [2]: 81.3%; inhibition [3]: 75.4%; pIC50 [4]: 3.90; logP ([5]; octanol/water): 2.7; pIC50 [1]: 4.82; Tlag [6]: 82.7 min

Question: What does the source list for CNc1ccc(-c2nc3ccc(O)cc3s2)cn1?
Answer: pKd [7]: 8.08; logP [5, 12]: 2.7

Question: What does the source list for O=C1c2c(O)cc(O)cc2O[C@H](c2cc(O)c(O)c(O)c2)[C@H]1O [AMPELOPSIN]?
Answer: pIC50 [4]: 4.60 to 4.89; pIC50 [1]: 4.60

Question: Which inhibition [2] does the source give for COc1cccc(C=O)c1O here?
Answer: 18.5%

Question: With O=c1c(O)c(-c2ccccc2O)oc2cc(O)cc(O)c12 [DATISCETIN] as the molecule, how does the pIC50 [1] read?
Answer: 4.26

Question: With O=c1c(O)c(-c2ccc(O)cc2O)oc2cc(O)cc(O)c12 [MORIN] as the molecule, how does the pIC50 [1] read?
Answer: 4.52

Question: For COc1ccc2[nH]cc(CCNC(C)=O)c2c1, which inhibition [2] is on record?
Answer: 7.5%

Question: Which inhibition [2] does the source give for O=C(/C=C/c1ccc(O)c(O)c1)O[C@H](Cc1ccc(O)c(O)c1)C(=O)O here?
Answer: 5.5%

Question: Which inhibition [2] does the source give for COc1cc(/C=C/C(=O)CC(=O)/C=C/c2ccc(O)c(OC)c2)ccc1O here?
Answer: 37.8%

Question: Which TIME [8] does the source give for O=c1cc(-c2ccc(O)cc2)oc2cc(O)cc(O)c12 [APIGENIN] here?
Answer: 8.85 h

Question: What about the inhibition [2] of the same molecule?
Answer: 77.3%

Question: And the inhibition [3]?
Answer: 52.7%

Question: What about the pIC50 [4] of the same molecule?
Answer: 3.75

Question: What about the Ke(app) [9] of the same molecule?
Answer: 61.6 M⁻¹ s⁻¹

Question: And the logP [5, 12]?
Answer: 2.2

Question: And the pIC50 [10]?
Answer: 4.41 to 4.64

Question: What about the T1/2 [11] of the same molecule?
Answer: 5.1 h

Question: And the Tlag [6]?
Answer: 81.3 min
